The values that follow come from ChEMBL document CHEMBL1145325, “p38 MAP kinase inhibitors. Part 3: SAR on 3,4-dihydropyrimido[4,5-d]pyrimidin-2-ones and 3,4-dihydropyrido[4,3-d]pyrimidin-2-ones” (Bioorg Med Chem Lett, 2006).

Series [1] can be described thus: Oral bioavailability in rat. It is filed as ADME, organism-based. The settings on record: in vivo.
Series [2] in a line: Half life in rat. In kind it is ADME, organism-based. As to conditions: in vivo; call rule not given here.
Series [3] deals with Mitogen-activated protein kinase 14 (Homo sapiens, UniProt Q16539). The experiment in a line: Inhibition of p38alpha.
Chain of Mitogen-activated protein kinase 14 (Q16539 whole entry): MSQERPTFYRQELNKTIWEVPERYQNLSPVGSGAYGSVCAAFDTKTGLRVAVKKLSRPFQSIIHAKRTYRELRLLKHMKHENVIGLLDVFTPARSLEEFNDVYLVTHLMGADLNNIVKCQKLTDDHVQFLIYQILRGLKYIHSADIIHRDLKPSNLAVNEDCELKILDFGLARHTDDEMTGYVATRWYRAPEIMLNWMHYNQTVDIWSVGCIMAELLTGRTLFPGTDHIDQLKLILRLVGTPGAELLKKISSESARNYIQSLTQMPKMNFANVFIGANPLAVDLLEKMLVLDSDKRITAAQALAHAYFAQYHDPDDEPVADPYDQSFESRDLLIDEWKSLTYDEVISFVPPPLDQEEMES
Series [4] deals with THP-1. The experiment in a line: Inhibition of LPS-stimulated TNFalpha release in human THP1 cells. In kind it is functional, cell-based. The gist of the method: (§1)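 THP-1 cells at 2.5 · 10⁶/mL suspended in a PBS-based medium. Compound added in DMSO, then LPS. Incubated 4 h at 37 °C under CO₂. TNF-α in the supernatant measured by sandwich ELISA, with anti-human TNF-α as the capture antibody.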

The species entered for series [5] is Homo sapiens. Kind of series: Inhibition of LPS-stimulated TNFalpha release in human whole blood. It is filed as functional, organism-based.
Series [6] deals with Voltage-gated L-type calcium channel (Homo sapiens, UniProt Q13936+Q13698+Q01668+O60840). Kind of series: Binding affinity to DLZ binding site of calcium channel. It is filed as protein assay.
Series [7] concerns the target Voltage-gated inwardly rectifying potassium channel KCNH2 (Homo sapiens, UniProt Q12809). The experiment in a line: Binding affinity to iKr potassium channel.
Series [8] is filed under the species Homo sapiens. The experiment in a line: Inhibition of LPS-stimulated TNFalpha release in human whole blood upto 15 uM. In kind it is functional, organism-based.
Series [9] relates to THP-1. Kind of series: Inhibition of LPS-stimulated TNFalpha release in human THP1 cells upto 15 uM. In kind it is functional, cell-based. The gist of the method: as §1

The structures appear in SMILES notation.

Chain of Voltage-gated inwardly rectifying potassium channel KCNH2 (Q12809 whole entry): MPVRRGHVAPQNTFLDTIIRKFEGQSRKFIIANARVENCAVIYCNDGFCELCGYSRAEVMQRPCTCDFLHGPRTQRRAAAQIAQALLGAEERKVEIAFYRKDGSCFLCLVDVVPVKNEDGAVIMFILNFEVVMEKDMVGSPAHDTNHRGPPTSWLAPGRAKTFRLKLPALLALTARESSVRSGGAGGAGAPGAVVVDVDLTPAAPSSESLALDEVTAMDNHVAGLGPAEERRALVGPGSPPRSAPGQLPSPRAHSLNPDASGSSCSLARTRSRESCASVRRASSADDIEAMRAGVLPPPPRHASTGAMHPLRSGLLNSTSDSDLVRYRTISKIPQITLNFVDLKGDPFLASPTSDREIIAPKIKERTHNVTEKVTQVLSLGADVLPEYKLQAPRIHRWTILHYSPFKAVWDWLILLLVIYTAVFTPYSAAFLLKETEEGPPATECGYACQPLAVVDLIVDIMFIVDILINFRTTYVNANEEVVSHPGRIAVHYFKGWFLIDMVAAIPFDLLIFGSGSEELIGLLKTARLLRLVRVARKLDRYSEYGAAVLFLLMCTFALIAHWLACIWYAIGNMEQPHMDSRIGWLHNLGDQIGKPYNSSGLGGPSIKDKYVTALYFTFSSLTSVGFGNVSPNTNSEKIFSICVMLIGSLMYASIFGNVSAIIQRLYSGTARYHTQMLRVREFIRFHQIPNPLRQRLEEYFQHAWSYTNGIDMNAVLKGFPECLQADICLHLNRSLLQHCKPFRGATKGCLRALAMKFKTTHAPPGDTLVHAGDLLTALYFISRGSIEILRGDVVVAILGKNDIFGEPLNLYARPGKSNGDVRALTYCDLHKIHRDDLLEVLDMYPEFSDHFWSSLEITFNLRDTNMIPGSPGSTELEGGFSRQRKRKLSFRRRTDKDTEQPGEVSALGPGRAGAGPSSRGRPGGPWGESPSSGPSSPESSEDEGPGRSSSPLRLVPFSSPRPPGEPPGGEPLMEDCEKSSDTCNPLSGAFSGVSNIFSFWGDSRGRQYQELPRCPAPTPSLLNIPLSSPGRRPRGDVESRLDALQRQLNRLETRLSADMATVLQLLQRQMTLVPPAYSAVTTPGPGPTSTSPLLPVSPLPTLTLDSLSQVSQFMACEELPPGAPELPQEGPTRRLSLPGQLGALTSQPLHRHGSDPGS

In general, bioavailability refers to the share of a dose that reaches the circulation, judged against a reference dose that is usually intravenous. Higher therefore signals good availability. As a reminder, the half-life is the time in which the quantity being followed falls by half. In the case of `CC(C)N1CCC(c2cc3c(c(-c4ccccc4Cl)n2)CNC(=O)N3c2c(Cl)cccc2Cl)CC1`, the bioavailability in series [1] came to 18%. Also, in series [2], the half-life is 126 min.
In general, IC50 refers to the concentration needed to halve the response being measured. In turn, `Nc1cc(-c2ccccc2Cl)c2c(c1)N(c1c(Cl)cccc1Cl)C(=O)NC2` returned an IC50 in series [3] of 6 nM.
With `CN1C2CCC1CC(Nc1nc(-c3ccccc3Cl)c3c(n1)N(c1c(Cl)cccc1Cl)C(=O)NC3)C2` (stereo not drawn), the IC50 amounted to 0.5 nM in [3], 2.6 nM in series [4] and 17 nM in [5]. In addition, the Activity in series [6] stood at 2.2 µM; in series [7], 8.9 µM.
Taken in the same sequence, the figures for `COCCNc1nc(-c2ccc(Cl)cc2Cl)c2c(n1)N(c1c(Cl)cccc1Cl)C(=O)NC2` were 2 nM, 97 nM, 270 nM, greater than 10 µM and 3 µM.
For `CSc1nc(-c2ccccc2Cl)c2c(n1)N(c1c(Cl)cccc1Cl)C(=O)NC2`, the values for the IC50 in series [3], in [4] and in series [8] were 10 nM, 700 nM and “Not Active”, respectively. Also, in series [6], the Activity came to 6 µM.
Regarding `CN(C)c1nc(-c2ccccc2Cl)c2c(n1)N(c1c(Cl)cccc1Cl)C(=O)NC2`, the IC50 in [3] was 3 nM; in series [8] it was “Not Active”; in series [9] it was “Not Active”. Further, the Activity was greater than 10 µM in series [6] and 6 µM in series [7].
In series [3], `O=C1NCc2c(-c3ccccc3Cl)cc(O)cc2N1c1c(Cl)cccc1Cl` displayed an IC50 of 2 nM.
`CC(C)N1CCC(Nc2nc(-c3ccccc3Cl)c3c(n2)N(c2c(Cl)cccc2Cl)C(=O)NC3)CC1` displayed a bioavailability in series [1] of 24%. Besides, in series [2], the half-life was 120 min. For the same compound, the IC50 is 0.6 nM in series [3], 1 nM in series [4] and 15 nM in series [5]. Also, the Activity in series [6] worked out at 3.3 µM; in series [7], 6.4 µM.
In the case of `CN(C)CCN1CCN(c2nc(-c3ccccc3Cl)c3c(n2)N(c2c(Cl)cccc2Cl)C(=O)NC3)CC1`, the results for the IC50 in series [3], in series [4] and in series [5] were 0.5 nM, 2.3 nM and 100 nM, respectively. The Activity in series [6] amounted to 1.7 µM; in series [7] it was 3.8 µM.
The compound `CN(C)CCN1CCN(c2nc(-c3ccc(Cl)cc3Cl)c3c(n2)N(c2c(Cl)cccc2Cl)C(=O)NC3)CC1` displayed a bioavailability in series [1] of 3%. Further, the values for the IC50 in series [3], in series [4] and in [5] were 1 nM, 22 nM and 42 nM, respectively. Further, the Activity in series [6] is 0.22 µM.
Take `O=C1NCc2c(-c3ccccc3Cl)nc(NN3CCOCC3)nc2N1c1c(Cl)cccc1Cl`: the results for the IC50 in series [3], in series [4] and in [5] were 4 nM, 99 nM and 1000 nM, respectively. Moreover, the Activity is 7 µM in [6] and 6.9 µM in [7].
For the compound `O=C1NCc2c(-c3ccccc3Cl)nc(NC3CN4CCC3CC4)nc2N1c1c(Cl)cccc1Cl` (stereo not drawn), the IC50 in series [3] came out at 1.2 nM; in series [4], 34 nM; in series [5], 360 nM. The Activity was found to be 1.3 µM in [6] and 5.8 µM in [7].
Regarding `CNc1nc(-c2ccccc2Cl)c2c(n1)N(c1c(Cl)cccc1Cl)C(=O)NC2`, the values for the IC50 in series [3], in [4] and in [5] were 2 nM, 22 nM and 850 nM, respectively. The Activity in series [6] was found to be 10 µM; in series [7], 6.4 µM.
For the compound `CS(=O)(=O)c1nc(-c2ccccc2Cl)c2c(n1)N(c1c(Cl)cccc1Cl)C(=O)NC2`, the IC50 in series [3] is 4.2 nM; in series [4] it was 500 nM; in series [8], “Not Active”. The Activity was greater than 10 µM in series [6] and 9 µM in [7].
`CC(C)N1CCN(c2nc(-c3ccc(Cl)cc3Cl)c3c(n2)N(c2c(Cl)cccc2Cl)C(=O)NC3)CC1`: the values for the IC50 in series [3], in [4] and in series [5] were 20 nM, 330 nM and 1940 nM, respectively. Also, the Activity in [6] is 0.7 µM; in series [7], 0.2 µM.
`C[C@@H]1CN(c2nc(-c3ccc(Cl)cc3Cl)c3c(n2)N(c2c(Cl)cccc2Cl)C(=O)NC3)C[C@H](C)O1`: the IC50 in series [3] was 2 nM; in series [4] it was 500 nM; in series [8] it was “Not Active”. The Activity was 6 µM in series [6] and 5 µM in [7].
`O=C1NCc2c(-c3ccc(F)cc3F)cc(C3CCNCC3)cc2N1c1c(Cl)cccc1Cl` gave an IC50 in [5] of 10 nM.
In the case of `CC1(C)CC(Nc2nc(-c3ccccc3Cl)c3c(n2)N(c2c(Cl)cccc2Cl)C(=O)NC3)CC(C)(C)N1`, the IC50 was found to be 0.7 nM in [3], 2.6 nM in series [4] and 38 nM in series [5]. For the same compound, the Activity turned out to be 1.2 µM in series [6] and 4.5 µM in [7].
For `O=C1NCc2c(-c3ccccc3Cl)nc(N3CCc4[nH]ncc4C3)nc2N1c1c(Cl)cccc1Cl`, the IC50 in series [3] stood at 1.9 nM; in series [4], 28 nM; in [5], 500 nM. Moreover, the Activity in series [6] was greater than 30 µM; in series [7], 10 µM.
Take `CC(C)Nc1nc(-c2ccccc2Cl)c2c(n1)N(c1c(Cl)cccc1Cl)C(=O)NC2`: the IC50 was 1.1 nM in [3], 38 nM in [4] and “Not Active” in [8]. The Activity was found to be 10 µM in [6] and 4.5 µM in series [7].
On to `CN(C)CCOc1nc(-c2ccccc2Cl)c2c(n1)N(c1c(Cl)cccc1Cl)C(=O)NC2`, for which the IC50 is 4.2 nM in series [3], 21 nM in [4] and 250 nM in series [5]. Also, the Activity in [6] turned out to be 8.8 µM; in series [7], 10 µM.
As to `CC(C)N1CCC(c2cc(-c3ccc(F)cc3F)c3c(c2)N(c2c(Cl)cccc2Cl)C(=O)NC3)CC1`, the IC50 in series [3] came to 0.2 nM; in series [5], 20 nM.
On to `O=C1NCc2c(-c3ccccc3Cl)nc(O)nc2N1c1c(Cl)cccc1Cl`, for which the results for the IC50 in series [3], in [4] and in [8] were 4 nM, 170 nM and “Not Active”, respectively. In addition, the results for the Activity in series [6] and in series [7] were 7 µM and 4.6 µM, respectively.
For `O=C1NCc2c(-c3ccccc3Cl)nc(N3CCOCC3)nc2N1c1c(Cl)cccc1Cl`, the results for the IC50 in series [3], in series [4] and in series [8] were 2 nM, 500 nM and “Not Active”, respectively. Also, the Activity in [6] was 6 µM.
Take `CN(C)CCNc1nc(-c2ccc(Cl)cc2Cl)c2c(n1)N(c1c(Cl)cccc1Cl)C(=O)NC2`: the IC50 in series [3] was 5.6 nM; in series [4], 20 nM; in series [5], 32 nM. Moreover, the figures for the Activity in [6] and in series [7] were 1 µM and 0.5 µM, respectively.
Take `Nc1nc(-c2ccccc2Cl)c2c(n1)N(c1c(Cl)cccc1Cl)C(=O)NC2`: in [1], the bioavailability stood at 100%. Further, the half-life in [2] was 66 min. The IC50 stood at 5.3 nM in series [3], 81 nM in series [4] and 2000 nM in series [5]. In addition, in [6], the Activity was 9.2 µM.
For `CC(C)(C)CNc1nc(-c2ccccc2Cl)c2c(n1)N(c1c(Cl)cccc1Cl)C(=O)NC2`, the IC50 in series [3] amounted to 0.8 nM; in series [4] it was 21 nM; in series [5], 1000 nM. For the same compound, the Activity in series [6] was greater than 30 µM; in [7], 10 µM.
